In ChEMBL document CHEMBL1138620, “Synthesis and antiproliferative evaluation of pyrazolo[1,5-a]-1,3,5-triazine myoseverin derivatives” (Bioorg Med Chem, 2009):
Activity calls are given as the source filed them. No cut-off for these calls is given here.

Assays:
SW480 [1] = experiment: Cell cycle arrest in human SW480 cells assessed as accumulation at G2/M phase at 30 uM after 24 hrs by flow cytometry; format: functional
Method in brief: (§1)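 Colorectal lines were cultured in D-MEM with 10% FCS and treated at 30 µM for 24 h. Cells (10^6/mL) were resuspended in propidium iodide solution, held at 4 °C overnight and analysed by flow cytometry for DNA content. Values are means of three experiments ± SD.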

SW48 [2] = experiment: Cell cycle arrest in human SW48 cells assessed as accumulation at S phase at 30 uM after 24 hrs by flow cytometry; format: functional; method in brief: as §1
SW480 [3] = experiment: Cell cycle arrest in human SW480 cells assessed as accumulation at S phase at 30 uM after 24 hrs by flow cytometry; format: functional; method in brief: as §1
[4] = Inhibition of tubulin polymerization in bovine brain; set-up: species or system Bos taurus
Method in brief: (§2)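 Purified bovine brain tubulin (29 µM) was added to PEM buffer (100 mM PIPES, 1 mM MgCl2, 1 mM EGTA) with increasing inhibitor concentrations, up to 100 µM, in DMSO at equal DMSO levels. Polymerization was followed by absorbance at 340 nm for at least 1 h at 37 °C, and IC50 was taken from concentration–response plots.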

SW480 [5] = experiment: Cell cycle arrest in human SW480 cells assessed as accumulation at G1 phase at 30 uM after 24 hrs by flow cytometry; format: functional; method in brief: as §1
HeLa [6] = experiment: Antimitotic activity in human HeLa cells expressing GFP-tubulin assessed as aberration of mitotic spindle at 12 uM after 24 hrs by fluorescence microscopy; format: functional; details: in the assay text read “6 hrs” for “24 hrs”
Method in brief: (§3)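 HeLa cells were grown in DMEM with 10% FBS at 37 °C in 5% CO2 and left to adhere for at least 36 h on poly-D-lysine-coated coverslips. Drugs were diluted in medium from 50 mM DMSO stocks. Cells were fixed with 1% paraformaldehyde then cold methanol and stained with anti-β-tubulin plus a FITC secondary, with propidium iodide counterstain. Aberrant spindles were scored as a percentage of total spindles counted.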

HeLa [7] = experiment: Antimitotic activity in human HeLa cells expressing GFP-tubulin assessed as collapse of spindle microtubule at 12 uM
HCT-116 [8] = experiment: Cell cycle arrest in human HCT116 cells assessed as accumulation at G2/M phase at 30 uM after 24 hrs by flow cytometry; format: functional; method in brief: as §1
HCT-116 [9] = experiment: Cell cycle arrest in human HCT116 cells assessed as accumulation at S phase at 30 uM after 24 hrs by flow cytometry; format: functional; method in brief: as §1
HeLa [10] = experiment: Antimitotic activity in human HeLa cells expressing GFP-tubulin assessed as induction of mitotic deffects by flow cytometry; format: functional, cell-based
HeLa [11] = experiment: Antimitotic activity in human HeLa cells expressing GFP-tubulin assessed as block of G2/M phase after 24 hrs by flow cytometry; format: functional, cell-based
Method in brief: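 HeLa cells were exposed to increasing inhibitor concentrations for 24 h. The percentage of G2/M cells was determined by flow cytometry, with nocodazole as the reference mitotic inhibitor.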

MCF7 = experiment: Cytotoxicity against human MCF7 cells after 72 hrs by MTT assay; format: functional, cell-based; details: MCF7, 72 h
Method in brief: (§4)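 Cells (5 × 10^3/well) were seeded and incubated 24 h before drug addition, then exposed for 72 h. MTT was added (5 mg/mL stock) and growth was taken as absorbance relative to untreated wells. IC50 is the dose giving 50% growth inhibition. Three experiments were run, each in triplicate. Media: D-MEM with 10% FCS for MCF-7, HCT116, SW48 and SW480; RPMI1640 with 10% FCS for Mes-sa and CEM.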

SW480 [12] = experiment: Cytotoxicity against human SW480 cells after 72 hrs by MTT assay; format: functional, cell-based; details: SW480, 72 h; method in brief: as §4
CCRF-CEM = experiment: Cytotoxicity against human CEM cells after 72 hrs by MTT assay; format: functional, cell-based; method in brief: as §4
SW48 [13] = experiment: Cell cycle arrest in human SW48 cells assessed as accumulation at G2/M phase at 30 uM after 24 hrs by flow cytometry; format: functional; method in brief: as §1
SW48 [14] = experiment: Cytotoxicity against human SW48 cells after 72 hrs by MTT assay; format: functional, cell-based; details: SW48, 72 h; method in brief: as §4
HCT-116 [15] = experiment: Cytotoxicity against human HCT116 cells after 72 hrs by MTT assay; format: functional, cell-based; details: HCT-116, 72 h; method in brief: as §4
HCT-116 [16] = experiment: Cell cycle arrest in human HCT116 cells assessed as accumulation at G1 phase at 30 uM after 24 hrs by flow cytometry; format: functional; method in brief: as §1
[17] = Cytotoxicity against human MES-SA cells after 72 hrs by MTT assay; format: functional, cell-based; method in brief: as §4
SW48 [18] = experiment: Cell cycle arrest in human SW48 cells assessed as accumulation at G1 phase at 30 uM after 24 hrs by flow cytometry; format: functional; method in brief: as §1
HeLa [19] = experiment: Antimitotic activity in human HeLa cells expressing GFP-tubulin assessed as increase in aberration of mitotic spindle after 24 hrs by fluorescence microscopy; format: functional, cell-based; details: in the assay text read “6 hrs” for “24 hrs”; method in brief: as §3
HeLa [20] = experiment: Antimitotic activity in human HeLa cells expressing GFP-tubulin assessed as induction of mitotic deffects at 50 uM by flow cytometry; format: functional, cell-based
Bos taurus = organism: Bos taurus; experiment: Inhibition of tubulin polymerization in bovine brain relative to baseline; details: concentration not given here; method in brief: as §2

Row | SMILES | Activity (SW480 [1]) [%] | Activity (SW48 [2]) [%] | Activity (SW480 [3]) [%] | IC50 [4] [µM] | Activity (SW480 [5]) [%] | Activity (HeLa [6]) [%] | Activity (HCT-116 [8]) [%] | Activity (HCT-116 [9]) [%] | Activity (HeLa [10]) | Activity (HeLa [11]) | IC50 (MCF7) [µM] | IC50 (SW480 [12]) [µM] | IC50 (CCRF-CEM) [µM] | Activity (SW48 [13]) [%] | IC50 (SW48 [14]) [µM] | IC50 (HCT-116 [15]) [µM] | Activity (HCT-116 [16]) [%] | IC50 [17] [µM] | Activity (SW48 [18]) [%] | Activity (HeLa [19]) | other results
1 | COc1ccc(CNc2nc(NCc3ccc(OC)cc3)c3ncn(C(C)C)c3n2)cc1 [MYOSEVERIN] | 84.5 | 1 | 3 | 3.6 | 12.5 | 100 | 88 | 9.5 | Active | Active | 11.5 | 4.8 | 5.7 | 98 | 2.7 | 3.3 | 1.8 | 8.5 | 1 | Dose-dependent effect | Activity (HeLa [7]): Active
2 | COc1ccc(CNc2nc(NCc3ccc(OC)cc3)n3ncc(C(C)C)c3n2)cc1 | 91.2 | 1.3 | 5.9 | 3.6 | 3 | 100 | 89.3 | 2.8 | Active | Active | 51.5 | 5.5 | 5.4 | 75.4 | 2.6 | 4.6 | 8 | 23 | 22.4 | Dose-dependent effect | –
3 | COc1ccc(CNc2nc(NCc3ccc(OC)cc3)n3nccc3n2)cc1 | 42 | 21 | 15 | 3.4 | 43 | 100 | 51 | 29 | Active | Active | 34 | 8.1 | 13 | 62 | 5.2 | 6.2 | 19 | 45 | 16 | Dose-dependent effect | –
4 | COc1ccc(CNc2nc(NCc3ccc(OC)cc3)n3ncc(Br)c3n2)cc1 | 28 | 0.5 | 9 | – | 62 | – | 55.5 | 0.5 | – | – | 35.5 | 26.5 | 38.5 | 42.5 | 7.5 | 25 | 44 | 43 | 50 | – | Activity (HeLa [20]): inactive; inhibition (Bos taurus): 50%
